Data set [1] concerns the target Kappa-type opioid receptor (Homo sapiens, UniProt P41145). As to the kind of experiment: Displacement of [3H]U69593 from human kappa opioid receptor expressed in CHO-K1 cells incubated for 1 hr by 1450 microbeta scintillation counter analysis. It counts as cell-based. The essentials: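 Membranes from transiently KOR-transfected CHO-K1 cells (~2 µg/well) used in SPA with 3H-U69,593 (1 nM). Competitor ranged 1 pM–10 µM in 50 mM Tris-HCl pH 7.4, 5 mM MgCl2, 0.1% BSA. Incubated 1 h at room temperature with shaking. Nonspecific binding defined with 10 µM dynorphin A. Sigmoidal dose-response fit; at least three independent experiments in triplicate.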
(In general: Displacement assays read how much labelled ligand stays bound in the presence of the test substance.)

Data set [2] in a line: Metabolic stability in Wistar rat plasma assessed as half life by HPLC analysis. In kind it is ADME, cell-free. The essentials: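 Peptide at 1 mg/mL in sterile PBS pH 7.4 was mixed 1:1 with thawed, centrifuged Wistar rat plasma supernatant and incubated at 37°C in triplicate. Samples at 0, 1, 2, 3, 4, 6 and 24 h were quenched with acetonitrile and then 2% TFA/water, and analysed by HPLC with inline electrospray MS.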

Each structure is given as a SMILES string. Where a SMILES comes first, the peptide text is derived from it.

The term Ki denotes the dissociation constant of the complex between target and ligand, obtained from inhibition or displacement. A high value points to lower affinity. As a reminder, the half-life is how long it takes for the measured level to halve.

Sequence of Kappa-type opioid receptor (P41145 whole entry): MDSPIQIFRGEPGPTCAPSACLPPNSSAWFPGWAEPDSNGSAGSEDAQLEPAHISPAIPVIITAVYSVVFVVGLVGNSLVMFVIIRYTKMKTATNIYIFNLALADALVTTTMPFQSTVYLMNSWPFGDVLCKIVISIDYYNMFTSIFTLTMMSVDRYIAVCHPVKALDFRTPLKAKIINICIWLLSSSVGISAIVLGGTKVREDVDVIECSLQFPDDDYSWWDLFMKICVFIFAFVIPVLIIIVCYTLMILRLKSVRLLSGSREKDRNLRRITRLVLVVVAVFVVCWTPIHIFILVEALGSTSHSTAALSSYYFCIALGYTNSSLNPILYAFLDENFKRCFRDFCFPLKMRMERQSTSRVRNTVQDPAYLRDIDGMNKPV

With `N=C(N)NCCC[C@@H](NC(=O)[C@@H](CCCNC(=N)N)NC(=O)[C@@H]1CCCN1C(=O)c1ccccc1)C(=O)N[C@@H](CCC(N)=O)C(=O)N[C@H](CN[C@H]1CSSC[C@@H](C(N)=O)NC1=O)CC1CCCCC1`, the inhibition constant (Ki) in data set [1] is 0.135 µM. Further, in data set [2], the half-life is 16 h.

For the compound `CC[C@H](C)[C@H](NC(=O)[C@H](CCC(N)=O)NC(=O)[C@H](CCCNC(=N)N)NC(=O)[C@@H](N)CCCNC(=N)N)C(N)=O` (H-RRQI-NH2), the affinity in data set [1] corresponds to a Ki of 23 µM.

The values above are taken from ChEMBL document CHEMBL5252514, “Conopeptide-Derived κ-Opioid Agonists (Conorphins): Potent, Selective, and Metabolic Stable Dynorphin A Mimetics with Antinociceptive Properties” (J Med Chem, 2016).
